According to ChEMBL document CHEMBL3576847, “Discovery of 1-(3,3-dimethylbutyl)-3-(2-fluoro-4-methyl-5-(7-methyl-2-(methylamino)pyrido[2,3-d]pyrimidin-6-yl)phenyl)urea (LY3009120) as a pan-RAF inhibitor with minimal paradoxical activation and activity against BRAF or RAS mutant tumor cells” (J Med Chem, 2015):
≈ marks a conversion by molar mass, not a printed value. Calls of active or inactive are those of the source. No cut-off for these calls is given here.

Key:
[1] = molecular target: T1, Serine/threonine-protein kinase B-raf (Homo sapiens, UniProt P15056, V600E); assay: Inhibition of recombinant BRAF V600E mutant (unknown origin) assessed as ADP formation measured for 5 hrs by pyruvate kinase/lactate dehydrogenase coupled assay in presence of ATP, MEK1, NADH
[2] = molecular target: Vascular endothelial growth factor receptor 2 (Homo sapiens, UniProt P35968); assay: Inhibition of KDR (unknown origin)
[3] = molecular target: T1, Serine/threonine-protein kinase B-raf; assay: Inhibition of BRAF V600E mutant in human A375 cells assessed as inhibition of ERK phosphorylation measured after 72 hrs by ELISA assay; format: cell-based, A-375
[4] = molecular target: Serine/threonine-protein kinase B-raf (Homo sapiens, UniProt P15056); assay: Inhibition of wild type BRAF (unknown origin) assessed as ADP formation measured for 5 hrs by pyruvate kinase/lactate dehydrogenase coupled assay in presence of ATP, MEK1, NADH
[5] = molecular target: Dual specificity mitogen-activated protein kinase kinase; MEK1/2 (Homo sapiens, UniProt P36507+Q02750); assay: Inhibition of MEK (unknown origin)
A-375 = assay: cells; details: Homo sapiens, A-375, 72 h
HCT-116 = assay: cells; details: Homo sapiens, HCT-116, 67 h
[6] = molecular target: RAF proto-oncogene serine/threonine-protein kinase (Homo sapiens, UniProt P04049); assay: Inhibition of wild type CRAF (unknown origin) assessed as ADP formation measured for 5 hrs by pyruvate kinase/lactate dehydrogenase coupled assay in presence of ATP, MEK1, PEP, NADH
GTPase KRas = GTPase KRas (Homo sapiens, UniProt P01116, G13D); assay: Inhibition of KRAS G13D mutant in human HCT116 cells assessed as inhibition of ERK phosphorylation by ELISA; format: cell-based, HCT-116
Summary of the method: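 HCT116 cells (KRAS G13D, BRAF WT; RAF signalling via CRAF) were treated with compound, and the change in cellular phospho-ERK was measured. IC50 was taken as the concentration inhibiting phospho-ERK.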

[7] = molecular target: Serine/threonine-protein kinase A-Raf (Homo sapiens, UniProt P10398); assay: Competitive binding affinity to ARAF in human A375 cells after 15 mins in presence of ATP analogue; format: cell-based, A-375
[8] = Clearance in iv dosed rat administered as suspension; format: ADME, organism-based; details: in vivo
[9] = Oral bioavailability in rat administered as suspension; format: ADME, organism-based; details: in vivo
[10] = Clearance in po dosed rat administered as suspension; format: ADME, organism-based; details: in vivo
[11] = Solubility of the compound in simulated fasted intestinal fluid; format: ADME
[12] = Oral bioavailability in dog administered as suspension; format: ADME, organism-based, Canis lupus familiaris; details: in vivo
[13] = Clearance in po dosed dog administered as suspension; format: ADME, organism-based, Canis lupus familiaris; details: in vivo
[14] = Solubility of the compound in simulated fed intestinal fluid; format: ADME
[15] = Paradoxical activation of RAS/RAF/MEK signaling pathway in human HCT116 cells expressing wild type BRAF assessed as ERK phosphorylation at 0.34 to 20000 nM; format: cell-based; details: HCT-116
Mus musculus [16] = assay: In vivo inhibition of BRAF V600E mutant in human A375 cells xenografted in po dosed athymic nu/nu mouse assessed as plasma concentration required to inhibit ERK phosphorylation by 50% after 2 hrs by ELISA; format: functional, A-375
Mus musculus [17] = assay: In vivo inhibition of BRAF V600E mutant in human HT-29 cells xenografted in athymic nu/nu mouse assessed as inhibition of ERK phosphorylation at 10 to 20 mg/kg, po bid administered for 28 days by Western blot analysis; format: functional, organism-based
Summary of the method: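 HT-29 (BRAF V600E) xenografts in mice, oral dosing for 28 days; after dosing, tumors from individual animals analysed for phospho-ERK by Western blot.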

Canis familiaris [18] = species: Canis familiaris; assay: Toxicity in dog assessed as hyperbilirubinemia; format: organism-based, Canis lupus familiaris; details: in vivo
Rattus norvegicus [19] = species: Rattus norvegicus; assay: Toxicity in rat assessed as inflammation; format: organism-based; details: in vivo
Mus musculus [20] = assay: In vivo inhibition of BRAF V600E mutant in human A375 cells xenografted in po dosed athymic nu/nu mouse assessed as inhibition of ERK phosphorylation after 2 hrs by ELISA; format: functional; details: A-375, po
Mus musculus [21] = assay: In vivo inhibition of BRAF V600E mutant in human A375 cells xenografted in po dosed athymic nu/nu mouse assessed as plasma concentration required to inhibit ERK phosphorylation by 80% after 2 hrs by ELISA; format: functional, A-375
Rattus norvegicus [22] = species: Rattus norvegicus; assay: Toxicity in rat assessed as skeletal muscle degeneration; format: organism-based; details: in vivo
Canis familiaris [23] = species: Canis familiaris; assay: Toxicity in dog assessed as bone marrow hypocellularity; format: organism-based, Canis lupus familiaris; details: in vivo
Rattus norvegicus [24] = species: Rattus norvegicus; assay: Toxicity in rat assessed as hyperbilirubinemia; format: organism-based; details: in vivo
Rattus norvegicus [25] = species: Rattus norvegicus; assay: Toxicity in rat assessed as bone marrow hypocellularity; format: organism-based; details: in vivo
Canis familiaris [26] = species: Canis familiaris; assay: Toxicity in dog assessed as skeletal muscle degeneration; format: organism-based, Canis lupus familiaris; details: in vivo
Canis familiaris [27] = species: Canis familiaris; assay: Toxicity in dog assessed as inflammation; format: organism-based, Canis lupus familiaris; details: in vivo
Mus musculus [28] = assay: Toxicity in athymic nu/nu mouse xenografted with human HT-29 cells assessed as body weight loss at 10 to 20 mg/kg, po bid administered for 28 days; format: organism-based; details: in vivo, 672 h
Summary of the method: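 HT-29 (BRAF V600E) xenograft mice dosed orally for 28 days; body weight loss monitored.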

Mus musculus [29] = assay: In vivo inhibition of BRAF V600E mutant in human HT-29 cells xenografted in po dosed athymic nu/nu mouse assessed as inhibition of ERK phosphorylation administered as bid for 28 days by Western blot

Sequence of RAF proto-oncogene serine/threonine-protein kinase (P04049 whole entry): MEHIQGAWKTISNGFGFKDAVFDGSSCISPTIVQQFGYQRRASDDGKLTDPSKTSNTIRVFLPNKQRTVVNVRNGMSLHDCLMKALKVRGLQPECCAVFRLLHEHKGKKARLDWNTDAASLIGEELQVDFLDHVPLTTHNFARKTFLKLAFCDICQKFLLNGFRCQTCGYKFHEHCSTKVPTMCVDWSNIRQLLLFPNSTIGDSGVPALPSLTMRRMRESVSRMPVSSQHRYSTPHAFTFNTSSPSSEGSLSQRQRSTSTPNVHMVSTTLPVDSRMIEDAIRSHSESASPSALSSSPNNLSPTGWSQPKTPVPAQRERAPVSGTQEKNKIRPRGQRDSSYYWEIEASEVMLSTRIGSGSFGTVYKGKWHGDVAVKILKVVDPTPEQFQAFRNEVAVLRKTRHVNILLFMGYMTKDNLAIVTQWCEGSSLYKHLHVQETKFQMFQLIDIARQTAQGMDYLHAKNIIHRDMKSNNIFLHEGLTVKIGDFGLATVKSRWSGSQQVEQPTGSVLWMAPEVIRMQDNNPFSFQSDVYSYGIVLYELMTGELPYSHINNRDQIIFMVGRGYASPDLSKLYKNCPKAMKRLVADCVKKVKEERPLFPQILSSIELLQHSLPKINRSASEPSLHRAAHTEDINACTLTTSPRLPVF
Sequence of Serine/threonine-protein kinase B-raf (Homo sapiens, UniProt P15056) (P15056 whole entry): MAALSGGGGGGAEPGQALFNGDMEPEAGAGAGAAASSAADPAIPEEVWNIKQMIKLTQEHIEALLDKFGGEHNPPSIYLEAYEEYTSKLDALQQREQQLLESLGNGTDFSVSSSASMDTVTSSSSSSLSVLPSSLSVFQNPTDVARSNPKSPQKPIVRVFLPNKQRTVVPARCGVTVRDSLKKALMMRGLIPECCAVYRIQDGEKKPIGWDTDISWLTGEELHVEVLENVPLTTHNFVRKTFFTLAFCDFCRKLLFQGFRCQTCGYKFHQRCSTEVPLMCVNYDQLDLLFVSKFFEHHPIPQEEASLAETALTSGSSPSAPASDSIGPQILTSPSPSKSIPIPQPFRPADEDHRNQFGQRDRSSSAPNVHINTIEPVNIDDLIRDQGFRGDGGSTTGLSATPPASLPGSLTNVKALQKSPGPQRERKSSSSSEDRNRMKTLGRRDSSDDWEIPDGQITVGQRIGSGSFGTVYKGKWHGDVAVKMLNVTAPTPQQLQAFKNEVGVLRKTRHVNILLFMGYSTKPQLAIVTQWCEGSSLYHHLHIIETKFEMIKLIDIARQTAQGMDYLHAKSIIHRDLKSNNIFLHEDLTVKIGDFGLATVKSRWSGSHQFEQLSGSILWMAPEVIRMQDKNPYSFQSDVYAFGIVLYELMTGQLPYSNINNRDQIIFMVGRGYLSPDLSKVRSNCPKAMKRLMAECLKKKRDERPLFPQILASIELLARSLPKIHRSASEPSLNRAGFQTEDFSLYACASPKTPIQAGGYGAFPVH
T1 sequence (P15056 2-766 V600E limits assumed): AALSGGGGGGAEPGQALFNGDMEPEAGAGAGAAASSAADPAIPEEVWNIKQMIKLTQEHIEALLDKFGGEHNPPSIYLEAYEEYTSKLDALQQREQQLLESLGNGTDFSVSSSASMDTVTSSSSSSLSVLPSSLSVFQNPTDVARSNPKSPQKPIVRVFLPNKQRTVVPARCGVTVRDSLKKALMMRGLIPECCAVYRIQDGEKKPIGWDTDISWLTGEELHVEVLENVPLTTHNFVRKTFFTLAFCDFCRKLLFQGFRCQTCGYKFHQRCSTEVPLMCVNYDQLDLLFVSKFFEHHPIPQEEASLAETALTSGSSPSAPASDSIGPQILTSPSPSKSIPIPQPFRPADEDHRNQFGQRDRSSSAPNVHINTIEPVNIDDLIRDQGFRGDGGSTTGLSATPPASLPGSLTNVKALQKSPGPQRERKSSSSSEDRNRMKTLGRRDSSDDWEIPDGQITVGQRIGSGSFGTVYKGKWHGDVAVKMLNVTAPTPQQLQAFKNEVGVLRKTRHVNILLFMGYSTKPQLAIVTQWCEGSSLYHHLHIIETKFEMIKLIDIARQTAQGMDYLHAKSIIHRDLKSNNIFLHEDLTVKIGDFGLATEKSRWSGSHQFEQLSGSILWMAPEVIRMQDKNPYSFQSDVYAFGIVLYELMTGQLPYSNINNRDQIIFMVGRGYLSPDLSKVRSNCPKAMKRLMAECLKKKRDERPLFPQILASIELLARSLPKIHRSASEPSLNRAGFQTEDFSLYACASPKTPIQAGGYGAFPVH
Sequence of GTPase KRas (P01116 whole entry G13D): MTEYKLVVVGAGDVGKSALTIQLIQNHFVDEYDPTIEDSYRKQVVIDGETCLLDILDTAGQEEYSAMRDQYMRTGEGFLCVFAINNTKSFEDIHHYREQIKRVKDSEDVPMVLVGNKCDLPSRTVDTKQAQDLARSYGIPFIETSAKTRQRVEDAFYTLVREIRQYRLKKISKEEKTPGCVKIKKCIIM
Sequence of Vascular endothelial growth factor receptor 2 (P35968 whole entry): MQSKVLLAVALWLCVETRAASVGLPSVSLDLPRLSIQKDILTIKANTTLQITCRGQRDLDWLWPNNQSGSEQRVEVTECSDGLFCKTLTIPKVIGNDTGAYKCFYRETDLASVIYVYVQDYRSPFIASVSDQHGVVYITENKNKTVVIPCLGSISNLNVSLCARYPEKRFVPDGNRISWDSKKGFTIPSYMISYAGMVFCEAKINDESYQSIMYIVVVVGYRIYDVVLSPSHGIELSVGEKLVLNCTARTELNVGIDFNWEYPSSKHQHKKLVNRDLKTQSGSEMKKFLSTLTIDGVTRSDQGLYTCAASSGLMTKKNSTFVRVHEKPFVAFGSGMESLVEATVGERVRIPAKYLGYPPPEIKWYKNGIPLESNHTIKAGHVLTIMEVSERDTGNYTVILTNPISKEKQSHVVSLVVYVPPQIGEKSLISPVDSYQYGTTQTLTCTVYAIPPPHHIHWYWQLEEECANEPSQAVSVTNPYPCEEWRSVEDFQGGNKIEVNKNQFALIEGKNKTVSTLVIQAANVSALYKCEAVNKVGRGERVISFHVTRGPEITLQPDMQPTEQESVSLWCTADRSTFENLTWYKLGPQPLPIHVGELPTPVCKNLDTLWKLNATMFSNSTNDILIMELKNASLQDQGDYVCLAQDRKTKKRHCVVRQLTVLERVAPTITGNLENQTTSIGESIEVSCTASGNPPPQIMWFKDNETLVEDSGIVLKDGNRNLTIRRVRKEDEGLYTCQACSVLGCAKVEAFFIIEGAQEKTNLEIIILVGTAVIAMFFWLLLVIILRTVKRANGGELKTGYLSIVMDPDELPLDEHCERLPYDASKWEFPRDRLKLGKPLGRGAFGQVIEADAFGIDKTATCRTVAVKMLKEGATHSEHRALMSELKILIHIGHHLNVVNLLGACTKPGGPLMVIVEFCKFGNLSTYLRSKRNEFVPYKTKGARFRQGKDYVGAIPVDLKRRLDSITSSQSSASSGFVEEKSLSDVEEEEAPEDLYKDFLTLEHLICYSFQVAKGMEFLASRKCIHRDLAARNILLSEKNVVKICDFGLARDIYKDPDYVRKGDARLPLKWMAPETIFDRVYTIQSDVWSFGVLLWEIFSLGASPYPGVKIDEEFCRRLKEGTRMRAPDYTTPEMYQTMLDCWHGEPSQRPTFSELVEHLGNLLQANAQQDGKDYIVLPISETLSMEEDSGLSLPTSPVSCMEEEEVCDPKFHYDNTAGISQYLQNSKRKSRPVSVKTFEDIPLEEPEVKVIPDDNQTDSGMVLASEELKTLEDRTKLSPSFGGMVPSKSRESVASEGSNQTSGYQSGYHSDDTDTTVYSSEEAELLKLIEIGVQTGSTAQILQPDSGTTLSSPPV
Sequence of Serine/threonine-protein kinase A-Raf (P10398 whole entry): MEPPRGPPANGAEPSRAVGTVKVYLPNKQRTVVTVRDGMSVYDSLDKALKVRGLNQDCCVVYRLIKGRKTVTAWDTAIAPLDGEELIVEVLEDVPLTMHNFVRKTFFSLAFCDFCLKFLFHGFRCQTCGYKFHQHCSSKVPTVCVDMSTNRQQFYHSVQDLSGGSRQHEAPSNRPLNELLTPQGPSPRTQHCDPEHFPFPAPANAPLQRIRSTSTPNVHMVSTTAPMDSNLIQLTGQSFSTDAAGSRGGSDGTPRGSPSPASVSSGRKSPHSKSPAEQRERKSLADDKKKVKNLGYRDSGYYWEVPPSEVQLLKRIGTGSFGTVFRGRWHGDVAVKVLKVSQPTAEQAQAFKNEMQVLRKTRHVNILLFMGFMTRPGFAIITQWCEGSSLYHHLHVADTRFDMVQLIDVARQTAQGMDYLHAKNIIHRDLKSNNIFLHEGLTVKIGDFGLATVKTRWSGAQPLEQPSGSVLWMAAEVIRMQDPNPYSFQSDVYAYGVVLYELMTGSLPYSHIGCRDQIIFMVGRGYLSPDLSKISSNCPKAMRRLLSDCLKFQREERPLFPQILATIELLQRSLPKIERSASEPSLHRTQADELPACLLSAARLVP

## CNc1ncc2cc(-c3cc(NC(=O)NCCC(C)(C)C)c(F)cc3C)cnc2n1
[1]
  IC50: 2 nM
[2]
  IC50: 1900 nM
[3]
  IC50: 27 nM
[4]
  IC50: 4.4 nM
[5]
  IC50: > 20000 nM
A-375
  IC50: 18 nM
HCT-116
  IC50: 110 nM
[6]
  IC50: 1.2 nM
GTPase KRas
  IC50: 16 nM

## CNc1cc2nc(C)c(-c3cc(NC(=O)NCCC(C)(C)C)ccc3C)cc2cn1
[1]
  IC50: 4.3 nM
[3]
  IC50: 140 nM
[4]
  IC50: 27 nM
[5]
  IC50: > 20000 nM
A-375
  IC50: 35 nM
HCT-116
  IC50: 510 nM
[6]
  IC50: 6.7 nM
GTPase KRas
  IC50: 270 nM

## CCn1c(=O)c(-c2cc(NC(=O)NCCC(C)(C)C)c(F)cc2C)cc2cnc(NC)cc21
[1]
  IC50: 4.2 nM
[2]
  IC50: 25 nM
[3]
  IC50: 40 nM
[4]
  IC50: 11 nM
[5]
  IC50: 2500 nM
A-375
  IC50: 34 nM
HCT-116
  IC50: 130 nM
[6]
  IC50: 5.2 nM
GTPase KRas
  IC50: 120 nM

## CC(C)(C)c1nc(-c2cccc(NS(=O)(=O)c3c(F)cccc3F)c2F)c(-c2ccnc(N)n2)s1 [DABRAFENIB]
[7]
  IC50: 26 nM
GTPase KRas
  IC50: 5880 nM

## Cc1cc(F)c(NC(=O)NCCC(C)(C)C)cc1-c1cc2cnc(N)nc2nc1C
[1]
  IC50: 7.9 nM
[2]
  IC50: 540 nM
A-375
  IC50: 33 nM
HCT-116
  IC50: 190 nM

## CNc1cc2nc(C)c(-c3cc(NC(=O)NCCC(C)(C)C)c(F)cc3C)cc2cn1
[8]
  clearance: 3.36 mL/min/kg
[1]
  IC50: 18 nM
[2]
  IC50: 170 nM
[9]
  bioavailability: 30%
[3]
  IC50: 47 nM
[4]
  IC50: 28 nM
[5]
  IC50: 5900 nM
A-375
  IC50: 11 nM
HCT-116
  IC50: 320 nM
[6]
  IC50: 5.6 nM
GTPase KRas
  IC50: 120 nM

## CNc1cc2nc(C)c(-c3ccc(F)c(NC(=O)NCCC(C)(C)C)c3)cc2cn1
[1]
  IC50: 3 nM
[2]
  IC50: 33 nM
[3]
  IC50: 82 nM
[4]
  IC50: 8.4 nM
[5]
  IC50: > 20000 nM
A-375
  IC50: 40 nM
HCT-116
  IC50: 160 nM
[6]
  IC50: 1.6 nM
GTPase KRas
  IC50: 46 nM

## CNc1cc2c(cn1)cc(-c1ccc(F)c(NC(=O)Nc3cc(C(C)(C)C)no3)c1)c(=O)n2[C@H]1CCOC1
[10]
  CL/F: 50 mL/min/kg
[1]
  IC50: 1 nM
[2]
  IC50: 0.46 nM
[11]
  solubility: 1 µg/mL (≈ 1.92 µM)
[12]
  bioavailability: < 10%
[9]
  bioavailability: < 10%
[3]
  IC50: 6.8 nM
[13]
  CL/F: 6 mL/min/kg
[4]
  IC50: 18 nM
[14]
  solubility: 2 µg/mL (≈ 3.84 µM)
[5]
  IC50: 2900 nM
A-375
  IC50: 6.1 nM
HCT-116
  IC50: 32 nM
[6]
  IC50: 3.1 nM
GTPase KRas
  IC50: 57 nM

## CCCS(=O)(=O)Nc1ccc(F)c(C(=O)c2c[nH]c3ncc(-c4ccc(Cl)cc4)cc23)c1F [VEMURAFENIB]
[15]
  Activity: Active
[2]
  IC50: 360 nM
[7]
  IC50: 950 nM
[5]
  IC50: 1500 nM
A-375
  IC50: 170 nM
HCT-116
  IC50: > 10000 nM
GTPase KRas
  IC50: 16600 nM

## CCn1c(=O)c(-c2ccc(F)c(NC(=O)Nc3cc(C(C)(C)C)no3)c2)cc2cnc(NC)cc21
Mus musculus [16]
  INH: 167 ng/mL
Mus musculus [17]
  inhibition: Active
Canis familiaris [18]
  Activity: Toxic
Rattus norvegicus [19]
  Activity: Toxic
[10]
  CL/F: 13 mL/min/kg
[1]
  IC50: 1.2 nM
[2]
  IC50: 1.9 nM
[11]
  solubility: 41 µg/mL (≈ 85.7 µM)
Mus musculus [20]
  ED50: 10.4 mg/kg
  ED80: 20.5 mg/kg
[12]
  bioavailability: 69%
[9]
  bioavailability: 28%
Mus musculus [21]
  INH: 843 ng/mL
[3]
  IC50: 96 nM
Rattus norvegicus [22]
  Activity: Toxic
Canis familiaris [23]
  Activity: Toxic
[13]
  CL/F: 14 mL/min/kg
[4]
  IC50: 10 nM
[14]
  solubility: 310 µg/mL (≈ 648 µM)
Rattus norvegicus [24]
  Activity: Toxic
[5]
  IC50: 4000 nM
Rattus norvegicus [25]
  Activity: Toxic
A-375
  IC50: 56 nM
Canis familiaris [26]
  Activity: Toxic
Canis familiaris [27]
  Activity: Toxic
HCT-116
  IC50: 160 nM
Mus musculus [28]
  Activity: Non-toxic
[6]
  IC50: 2.9 nM
GTPase KRas
  IC50: 91 nM
Mus musculus [29]
  inhibition: Dose-dependent effect

## CNc1ncc2cc(-c3ccc(F)c(NC(=O)NCCC(C)(C)C)c3)c(C)nc2n1
[1]
  IC50: 7.6 nM
[2]
  IC50: 750 nM
[3]
  IC50: 110 nM
[4]
  IC50: 18 nM
[5]
  IC50: > 20000 nM
A-375
  IC50: 26 nM
HCT-116
  IC50: 280 nM
[6]
  IC50: 2.8 nM
GTPase KRas
  IC50: 48 nM
